Sampled rows, rich in hits. Any-hit rate of the full collection: about 2.8%.
eIF4E-4G inh = eIF4E–eIF4G protein interaction inhibitors, primary screen, biochemical, uHTS, TR-FRET, eIF4GI fragment | Eukaryotic translation initiation factor 4E (Mus musculus) + Eukaryotic translation … | TR-FRET eIF4E-eIF4GI(517-606) binding, 2 h | inhibition, % at 21.7 µM | actives 0.37% (n = 220,000) | AID 782, 2007;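 note: 0% = full FRET control wells and 100% = background wells lacking eIF4GI fragment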
NCF1 inh = p47phox/p22phox peptide binding inhibitors, primary screen, biochemical, uHTS, NADPH oxidase regulatory subunit; actives 0.53% (n = 220,000); fluorescence polarization, 2 h; Neutrophil cytosol factor 1 (Homo sapiens), P14598; inhibition, % at 24.7 µM; AID 1274, 2008;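 note: 0% = p47phox with labelled peptide and 100% = labelled peptide alone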
Target sequence (P14598 whole entry, looked up): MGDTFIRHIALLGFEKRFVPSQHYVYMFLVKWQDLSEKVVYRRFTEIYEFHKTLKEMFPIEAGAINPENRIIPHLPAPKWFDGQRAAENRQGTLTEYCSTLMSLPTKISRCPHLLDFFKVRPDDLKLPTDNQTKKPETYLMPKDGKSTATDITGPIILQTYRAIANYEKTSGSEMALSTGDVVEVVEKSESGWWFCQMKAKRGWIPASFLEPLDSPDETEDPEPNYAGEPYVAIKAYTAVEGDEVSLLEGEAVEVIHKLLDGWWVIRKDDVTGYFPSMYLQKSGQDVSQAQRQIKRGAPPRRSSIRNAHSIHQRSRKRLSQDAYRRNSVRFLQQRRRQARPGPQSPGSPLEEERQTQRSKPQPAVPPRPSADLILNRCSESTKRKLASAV
14-3-3 Bad PPI = inhibitors of 14-3-3 zeta/Bad binding, primary screen, biochemical, TR-FRET, bovine 14-3-3 zeta; 14-3-3 protein zeta/delta (Bos taurus), P63103; TR-FRET 14-3-3zeta/Dy647-pBad peptide displacement, 1 h; inhibition, % at 21.7 µM; actives 0.71% (n = 220,000); AID 781, 2007;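 active = inhibition above about 70%, limit read from the data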;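 note: 0% = full 14-3-3 plus peptide FRET controls and 100% = background without 14-3-3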
RBBP9 inhibitor = human RBBP9 inhibitors, primary screen, biochemical, fluorescence polarization, FP-Rh probe, HTS; Serine hydrolase RBBP9 (Homo sapiens), O75884; recombinant RBBP9; inhibition, % at 7.94 µM; actives 0.2% (n = 220,000); AID 1515, 2009;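 active = inhibition above the campaign mean of all tested compounds plus 3 SD, cut at about 14% in these data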;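 note: plate controls were DMSO wells with RBBP9 for no effect and wells lacking RBBP9 protein for full effect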
Target sequence (O75884 whole entry, looked up): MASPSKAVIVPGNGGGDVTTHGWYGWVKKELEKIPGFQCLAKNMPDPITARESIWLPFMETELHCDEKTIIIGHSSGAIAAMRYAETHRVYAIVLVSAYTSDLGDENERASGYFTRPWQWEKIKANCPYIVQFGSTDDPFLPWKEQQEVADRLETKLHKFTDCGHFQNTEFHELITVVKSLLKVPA
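Test system – recombinant human RBBP9 · Input – RBBP9 2.5 µM in dispensing solution, pre-mixing · Medium – Tris buffer pH 8.0, NaCl, Pluronic · Schedule – preincubation 30 min plus labeling 45 min at 25 °C · Measured by – fluorescence polarization · Measure – % inhibition · Controls – DMSO and no-protein wells · Replicates – one well per compound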
Wee1 stabilizer = Wee1 degradation inhibitors, primary screen, cell-based, HeLa, Wee1K328M-luciferase, luminescence. reporter increase, % at 5 µM. actives 1.2% (n = 220,000). Wee1-like protein kinase (Homo sapiens), P30291. HeLa Luc-Wee1K328M stability; 100% = proteasome inhibitor MG132 effect. AID 1321, 2008;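 active = activation above the mean of all tested compounds plus 3 SD, set per screening run, cut at about 8.8% in these data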;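 note: cells exposed to compound for 20 h before luminescence read; 0% = DMSO alone and 100% = MG132 at 30 µM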
RBBP9 confirm = human RBBP9 inhibitors, retest, confirmation, biochemical, fluorescence polarization, FP-Rh probe, triplicate; shares compounds with RBBP9 inhibitor; recombinant RBBP9; inhibition, % at 7.94 µM; actives 36% (n = 410); AID 1537, 2009;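 active = inhibition above the hit cutoff derived for the primary screen, cut at about 15% in these data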;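 note: 0% = RBBP9 with DMSO and 100% = wells lacking RBBP9 protein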
An asterisk follows results filed as active.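 Rule for the calls, unless noted: active = inhibition above about 30% (limit read from the data); inactive = the rest.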

Results for Cc1ccc(/C=C/C(=O)OCC(=O)NC(C)C)o1 ?
eIF4E-4G inh: 5.6; NCF1 inh: -7.1; 14-3-3 Bad PPI: -15.4; RBBP9 inhibitor: -2.6; Wee1 stabilizer: -2.4

How did COC(=O)c1ccc(N2C(=O)CC(N3CCOCC3)C2=O)cc1 (stereo unspecified) do in these assays?
eIF4E-4G inh: 14.2; NCF1 inh: 7.0; 14-3-3 Bad PPI: -8.3; RBBP9 inhibitor: -4.7; Wee1 stabilizer: 0.1

Results for Cc1ccc(O)c(NC(=O)C2CC(c3c(F)cccc3Cl)=NO2)c1 (stereo unspecified) ?
eIF4E-4G inh: 0.3; NCF1 inh: -4.5; 14-3-3 Bad PPI: -7.5; RBBP9 inhibitor: -9.4; Wee1 stabilizer: 1.7

What do the screens show for `CN(CC(=O)NCCc1ccccc1)S(=O)(=O)c1ccc(Br)cc1`?
eIF4E-4G inh: 8.4; NCF1 inh: -10.6; 14-3-3 Bad PPI: -13.6; RBBP9 inhibitor: 14.7*; Wee1 stabilizer: 0.5; RBBP9 confirm: -0.7

Results for CCn1c(SCC(=O)c2ccccc2)nnc1-c1cccnc1 ?
eIF4E-4G inh: 2.5; NCF1 inh: 5.9; 14-3-3 Bad PPI: 2.1; RBBP9 inhibitor: 15.5*; Wee1 stabilizer: 6.5; RBBP9 confirm: 5.5

What do the screens show for `O=Nc1c(O)[nH]c2ccc(Cl)cc12`?
eIF4E-4G inh: -1.5; NCF1 inh: -1.9; 14-3-3 Bad PPI: 4.9; RBBP9 inhibitor: 14.8*; Wee1 stabilizer: -0.9; RBBP9 confirm: 29.1*

Results for S=C(NCCc1ccccc1)NC1CC2CCC(C1)N2Cc1ccccc1 (stereo unspecified) ?
eIF4E-4G inh: 1.6; NCF1 inh: -1.4; 14-3-3 Bad PPI: -3.4; RBBP9 inhibitor: -5.6; Wee1 stabilizer: -3.1

How did CCOc1ccc(-n2c(SCc3ccc(C#N)cc3)nnc2-c2cccnc2)cc1 do in these assays?
eIF4E-4G inh: 0.8; NCF1 inh: 15.6; 14-3-3 Bad PPI: -3.1; RBBP9 inhibitor: 0.0; Wee1 stabilizer: -2.9

How did Cc1nn(-c2ccccc2)c(Cl)c1/C=N/NC(=O)CNC(=O)c1ccccc1Cl do in these assays?
eIF4E-4G inh: 8.0; NCF1 inh: -3.0; 14-3-3 Bad PPI: -0.8; RBBP9 inhibitor: 38.7*; Wee1 stabilizer: -1.0; RBBP9 confirm: 3.0

How did CSc1nc(Cl)cc(=O)[nH]1 do in these assays?
eIF4E-4G inh: -1.4; NCF1 inh: -7.6; 14-3-3 Bad PPI: -5.6; RBBP9 inhibitor: 14.8*; Wee1 stabilizer: -0.7; RBBP9 confirm: 1.0

What do the screens show for `COc1ccc2[nH]c3c(NCCC4=CCCCC4)ncnc3c2c1`?
eIF4E-4G inh: 6.1; NCF1 inh: -49.5; 14-3-3 Bad PPI: -3.3; RBBP9 inhibitor: 14.7*; Wee1 stabilizer: 1.8; RBBP9 confirm: 29.9*

Results for C=CCOc1ccc(CNc2ccc3[nH]c(=O)[nH]c3c2)cc1OCC ?
eIF4E-4G inh: 1.9; NCF1 inh: -4.0; 14-3-3 Bad PPI: -10.4; RBBP9 inhibitor: 17.6*; Wee1 stabilizer: -1.3; RBBP9 confirm: 14.4*

What do the screens show for `Cc1ccc(N(C(C)C(=O)NCc2ccncc2)S(C)(=O)=O)cc1C` (stereo unspecified)?
eIF4E-4G inh: -3.3; NCF1 inh: 2.6; 14-3-3 Bad PPI: -0.1; RBBP9 inhibitor: 2.4; Wee1 stabilizer: -0.5

What do the screens show for `CCOc1cc(-c2ccc(N)c(OCC)c2)ccc1N`?
eIF4E-4G inh: 12.2; NCF1 inh: -11.4; 14-3-3 Bad PPI: 20.4; RBBP9 inhibitor: 16.3*; Wee1 stabilizer: -1.0; RBBP9 confirm: 28.7*

How did Cc1cnc([N+](=O)[O-])n1CCOC(=O)NC(=O)c1ccccc1Cl do in these assays?
eIF4E-4G inh: 5.3; 14-3-3 Bad PPI: 3.4; RBBP9 inhibitor: 14.5*; Wee1 stabilizer: -0.2; RBBP9 confirm: 8.1

How did Cc1ccc(CCC(=O)Nc2ccccc2F)s1 do in these assays?
eIF4E-4G inh: -1.3; NCF1 inh: -0.1; 14-3-3 Bad PPI: 11.1; RBBP9 inhibitor: -0.8; Wee1 stabilizer: 1.8

Results for CCn1c(CSc2nccn2C)nc2cc(C(=O)O)ccc21 ?
eIF4E-4G inh: 6.6; NCF1 inh: -5.0; 14-3-3 Bad PPI: 71.9*; RBBP9 inhibitor: 14.7*; Wee1 stabilizer: 1.4; RBBP9 confirm: 17.3*

Results for Cc1cccnc1NC(=S)NC(=O)c1cncc(Br)c1 ?
eIF4E-4G inh: -5.1; NCF1 inh: -15.0; 14-3-3 Bad PPI: 9.2; RBBP9 inhibitor: -8.6; Wee1 stabilizer: -5.0

What do the screens show for `NC(N)=Nc1nc2ccc(Cl)cc2c(=O)[nH]1`?
eIF4E-4G inh: 0.0; NCF1 inh: -29.9; 14-3-3 Bad PPI: -10.2; RBBP9 inhibitor: -4.0; Wee1 stabilizer: 2.2

What do the screens show for `COC(=O)c1ccc(N2C(=O)CC(N3CCN(c4ccccc4)CC3)C2=O)cc1` (stereo unspecified)?
RBBP9 inhibitor: 21.2*; Wee1 stabilizer: 0.7; RBBP9 confirm: 10.3

How did CC(=O)NC(c1ccccc1)c1c(O)ccc2ccccc12 (stereo unspecified) do in these assays?
eIF4E-4G inh: -0.7; NCF1 inh: -5.9; 14-3-3 Bad PPI: -4.8; RBBP9 inhibitor: 15.7*; Wee1 stabilizer: -1.3; RBBP9 confirm: 16.6*

Results for COc1ccc2c(c1)c1ccc3c(c1n2C)C(=O)C=CC3=O ?
eIF4E-4G inh: 3.1; NCF1 inh: 9.7; 14-3-3 Bad PPI: -2.6; RBBP9 inhibitor: 62.6*; Wee1 stabilizer: 8.4; RBBP9 confirm: 70.6*

What do the screens show for `COc1ccc(O)c(C=Nc2cc(NC(C)=O)c(Cl)cc2Cl)c1`?
eIF4E-4G inh: -7.0; NCF1 inh: 7.9; 14-3-3 Bad PPI: -5.5; RBBP9 inhibitor: 15.2*; Wee1 stabilizer: -1.9; RBBP9 confirm: 3.6

What do the screens show for `CCC[N+]1(CC#CC(O)(c2ccccc2)C2CCCCC2)CCCCC1` (stereo unspecified)?
eIF4E-4G inh: 3.4; NCF1 inh: -14.8; 14-3-3 Bad PPI: 4.1; RBBP9 inhibitor: 15.1*; Wee1 stabilizer: 3.0; RBBP9 confirm: 39.2*

What do the screens show for `Cc1nc2cc(NC(=O)N(C)c3ccc4ccccc4c3)ccc2o1`?
eIF4E-4G inh: 5.9; NCF1 inh: -21.5; 14-3-3 Bad PPI: -2.7; RBBP9 inhibitor: 15.8*; Wee1 stabilizer: 0.2; RBBP9 confirm: 4.5
